Only a selection was taken, and hits are over-represented in it overall.
HUVEC inhibit – inhibitors of HUVEC proliferation, primary screen, cell-based, 384-well | viability, % at 10 µM (by protocol) | actives 1.1% (n = 86,000) | CellTiter-Glo luminescence, 72 h; hits give low values;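 active = viability at or below 30%; inactive = viability above 30%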;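 also: 100% = median luminescence of DMSO-only cell control wells on each plate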
Fibroblast inh – antiproliferative effect on LL 47 fibroblasts – human, LL 47 cells, CellTiter-Glo luminescence, primary screen | LL 47 human lung fibroblast viability, ATP luminescence; hits give low values | viability, % at 10 µM | actives 1.1% (n = 85,000);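 active = viability at or below 50% in the single dose screen; inactive = viability above 50%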;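 also: compound exposure lasted 72 h before the ATP readout; 100% = median luminescence of untreated cell-only wells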
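material = human LL 47 lung fibroblast cells | dosing = compounds added from tenfold dosing solution, 0.1% DMSO final | timing = overnight cell rest, 72 h compound treatment at 37 °C | measured by = CellTiter-Glo luminescence measuring cellular ATP | evaluation = % viability versus median cells-only luminescence | control set = cell-only wells, no compound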
PTEN del growth – growth suppression of PTEN-null HCT116, primary screen, cell-based, CellTiter-Glo; viability, % at 10 µM; AID 827, 2007; HCT116 PTEN-null viability, 60 h; hits give low values; actives 1.2% (n = 140,000);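 active = viability at or below a set limit, 4 SD under the median of all tested compounds, cut at about 3.7% in these data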;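 also: PTEN knockout HCT116 line with beta catenin targeted HCT116 as companion control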
bCat KO growth – primary screen for growth suppressors in beta-catenin knockout HCT116 cells (colon tumor, human). HCT116 beta-catenin knockout viability, CellTiter-Glo, 60 h; hits give low values. viability, % at 10 µM. actives 1.5% (n = 140,000);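 active = viability at or under a set limit, the compound median less 4 SD, cut at about 6% in these data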;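 also: 0% = Hyamine 1622 control at 20 µM and 100% = untreated cell control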
H69AR growth 86K – proliferation blockers of H69AR lung cancer cells, primary screen, cell-based, human, 86K library; actives 6% (n = 85,000); H69AR lung tumor viability, ATP luminescence, 72 h; hits give low values; viability, % at 10 µM;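 active = viability at or below 40%; inactive = viability above 40%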;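 also: multidrug resistant small cell line overexpressing MRP-1 efflux transporter; 100% = mean luminescence of untreated control wells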
* hit, by the source's call; . = not tested or not shown.

SMILES | HUVEC inhibit | Fibroblast inh | PTEN del growth | bCat KO growth | H69AR growth 86K
CCN(CC)S(=O)(=O)c1cccc(-c2nnc(SCCCC(=O)c3ccccc3)o2)c1 | 85 | 105 | 74 | 69 | 32*
Cc1cc(-c2nn3c(-c4ccccc4)nnc3s2)c2ccccc2n1 | 77 | 99 | 58 | 67 | 77
NC(=O)SCC(=O)Nc1ccc(Cl)cc1 | . | . | 97 | 95 | .
CC(C)(C)c1ccc(-c2nnc(SCC(=O)O)n2N)cc1 | 97 | 44* | 100 | 91 | 88
COc1ccc(CCNC(=O)C2CCN(Cc3nc(-c4ccccc4F)oc3C)CC2)cc1OC | 102 | 104 | 63 | 60 | 90
N=c1sc2ccccc2n1-c1ccccc1 | 94 | 100 | 96 | 99 | 31*
COc1ccccc1NS(=O)(=O)c1ccc(NN=C2CCCCC2)c([N+](=O)[O-])c1 | . | . | 80 | 80 | .
O=c1cc(CO)oc(C(Nc2ccccn2)c2ccc(C(F)(F)F)cc2)c1O (centres undefined) | 91 | 89 | 86 | 80 | 19*
CCOC(=O)c1cccc(NC(=O)c2cncc(Br)c2)c1 | . | . | 95 | 96 | .
CCOC(=O)CSC1=C(C#N)C(c2ccccc2OC)CC(=O)N1 (centres undefined) | 66 | 76 | 35 | 31 | 25*
CCc1ccc(N2C(=O)c3sc4nnc(-c5ccccc5)c(=O)n4c3C2=O)cc1 | 81 | 61 | 86 | 101 | 30*
Cc1cccc(OCC(=O)Nc2cc(C)ccc2O)c1 | 82 | 95 | 95 | 87 | 24*
CC1CCc2nn(CC(=O)N3CCc4ccccc43)cc2C1 (centres undefined) | 81 | 85 | 86 | 67 | 89
Cc1cc(NC(=O)CSc2nnc(-c3c[nH]c4ccccc34)n2-c2ccc(Cl)cc2)no1 | . | . | 95 | 93 | .
CC(C)(C)c1ccc(CN2C3=NCCCN3c3ccccc32)cc1 | 61 | 76 | 2.9* | 3.9* | 15*
O=C(Nc1cc2c(cc1Cl)OCCCO2)c1ccc(F)cc1 | . | . | 95 | 90 | .
CCOC(=O)c1ccccc1NC(=O)CN(c1ccccc1)S(=O)(=O)N(C)C | 81 | 98 | 70 | 65 | 38*
O=C(Cc1ccc(Cl)cc1)NN1C(=O)c2ccccc2C1=O | . | . | 111 | 99 | .
O=S(=O)(N1CCOCC1)n1cnc2ccccc21 | 98 | 105 | 95 | 96 | 95
CCOc1ccccc1NC(=O)c1cccc(NC(=O)c2ccco2)c1 | 58 | 60 | 98 | 103 | 25*
c1ccc(-n2ncc3c(NCCCN4CCOCC4)ncnc32)cc1 | 95 | 106 | 88 | 93 | 84
CCOCC(=O)Nc1cccc(C(=O)OCC)c1 | 97 | 105 | 95 | 97 | 21*
COC(=O)c1cc(=O)n(Cc2ccc3c(c2)OCO3)c(=Nc2ccc(F)cc2)s1 | 60 | 85 | 16 | 27 | 7.9*
COC(=O)c1sccc1OC(C)C(C)=O (centres undefined) | . | . | 95 | 91 | .
O=c1c2c3nc4ccccc4nc3n(-c3cccc(F)c3)c2ncn1Cc1ccc2c(c1)OCO2 | 73 | 66 | . | . | 18*
SMILES | HUVEC inhibit | Fibroblast inh | PTEN del growth | bCat KO growth | H69AR growth 86K
CC(=O)OCCCNc1cc(Sc2nc3ccccc3s2)c2nonc2c1[N+](=O)[O-] | . | . | 4 | 3.7* | .
CCC1Oc2ccc(C)cc2N(CC(=O)N(Cc2ccc(C)o2)C2CC(C)(C)NC(C)(C)C2)C1=O (centres undefined) | 73 | 84 | 12 | 21 | 32*
CCOc1ccccc1NC(=O)c1nc[nH]c1C(=O)Nc1ccccc1OCC | 75 | 81 | 81 | 85 | 56
CCOc1ccc(C(C)(C)C)cc1S(=O)(=O)N1CCOCC1 | 90 | 97 | 79 | 77 | 80
COc1ccccc1-c1cc(SC)c(C#N)c(=O)o1 | . | . | 87 | 88 | .
CCC(C)NCCCCOc1cc(C)cc(C(C)C)c1 (centres undefined) | . | . | 71 | 64 | .
Cc1ccc(NC(=O)CC2S/C(=N/c3nccs3)N(C)C2=O)c(C)c1 (centres undefined) | 101 | 107 | 98 | 91 | 96
CN(C)S(=O)(=O)n1ccnc1 | 102 | 103 | 97 | 102 | 96
N#CC1=C(N)C(C#N)(C#N)C2(CCC3(CC2)OCCO3)C2CC3(CC=C12)OCCO3 (centres undefined) | 94 | 108 | 92 | 91 | 97
Cc1ccnc(NC(=S)NC(=O)c2cccs2)c1 | . | . | 84 | 81 | .
CC(=O)N(c1ccccc1)c1nc(/C=C/C(=O)Nc2c(C)cc(C)cc2C)cs1 | . | . | 74 | 71 | .
CCOC(=O)c1cnn(-c2nc3sc4c(c3c(=O)[nH]2)CCCC4)c1N | 37 | 45* | . | . | 30*
Cc1ccc(C)c(N2CCN(CCCNC(=O)Cn3cc4c(n3)CCC(C)C4)CC2)c1 (centres undefined) | 15* | 73 | 9 | 10 | 46
Oc1ccc(Br)cc1C=Nc1ccc2c3c(cccc13)CC2 | . | . | 64 | 59 | .
Cc1oc(-c2ccc(Cl)cc2)nc1CN1CCC(C(=O)N2CCc3ccccc3C2)CC1 | 34 | 78 | 15 | 14 | 1.3*
CCn1c(SCC(=O)Nc2nc(-c3ccc(C)cc3)cs2)nnc1-c1ccccc1 | 101 | 99 | 51 | 49 | 60
COc1ccc(-c2nnc(CSc3nc4ccccc4c(=O)n3C)o2)cc1OC | 81 | 95 | 73 | 71 | 60
CCSC1=C(C#N)C2(CCCCC2)C(C#N)=C(N)N1 | 90 | 86 | 87 | 81 | 79
COc1ccc(/C=C\C(=O)CC(O)(c2ccccc2)C(F)(F)F)cc1 (centres undefined) | 87 | 88 | 11 | 10 | 1.2*
O=C(N/N=C/c1c[nH]c2ccccc12)c1cc(-c2ccc(-c3ccccc3)cc2)n[nH]1 | . | . | 1.3* | 1.1* | .
CC1CCN(S(=O)(=O)c2ccc(S(=O)(=O)NCc3ccccc3)cc2)CC1 | 76 | 90 | 46 | 51 | 38*
CCc1ccc(S(=O)(=O)/N=C2/C=C(Sc3ncn[nH]3)C(=O)c3ccccc32)cc1 | . | . | 3.4* | 2.5* | .
CCOc1cc(-c2c(C#N)c(N)nc3c2CCCC3C)ccc1O (centres undefined) | 76 | 96 | 101 | 84 | 31*
CCc1cc2c(=O)n(Cc3ccco3)c(SCc3c(C)noc3C)nc2s1 | 56 | 49* | 22 | 24 | 13*
COc1ccc(N2CCN(S(=O)(=O)c3cccc(C(F)(F)F)c3)CC2)cc1 | 105 | 98 | 99 | 100 | 100
CCn1cc(C(=O)NCc2ccco2)c(=O)c2cc(S(=O)(=O)N3CC(C)CC(C)C3)ccc21 (centres undefined) | 22* | 66 | 70 | 48 | 68
O=C(c1ccc([N+](=O)[O-])s1)N1CCN(c2cccc(Cl)c2)CC1 | . | . | 37 | 46 | .
CCOc1ccc(C(=O)Nc2ccccc2N2CCCC2)cc1 | 96 | 92 | 69 | 73 | 36*

Assay outcomes as filed in PubChem BioAssay.
